Reference: ChEMBL document CHEMBL1126793, “Effect of trifluoromethyl and other substituents on activity of xanthines at adenosine receptors” (J Med Chem, 1993)

What was measured:
[1] = biological target: T1, Adenosine receptor A1 (Rattus norvegicus) (UniProt P25099); assay: Inhibition of [3H]PIA binding to Adenosine A1 receptor in rat brain membranes at 100 uM; assay type: cell membranes; settings: 250 uM, in the assay text read “250 uM” for “100 uM”
T1 sequence (whole entry): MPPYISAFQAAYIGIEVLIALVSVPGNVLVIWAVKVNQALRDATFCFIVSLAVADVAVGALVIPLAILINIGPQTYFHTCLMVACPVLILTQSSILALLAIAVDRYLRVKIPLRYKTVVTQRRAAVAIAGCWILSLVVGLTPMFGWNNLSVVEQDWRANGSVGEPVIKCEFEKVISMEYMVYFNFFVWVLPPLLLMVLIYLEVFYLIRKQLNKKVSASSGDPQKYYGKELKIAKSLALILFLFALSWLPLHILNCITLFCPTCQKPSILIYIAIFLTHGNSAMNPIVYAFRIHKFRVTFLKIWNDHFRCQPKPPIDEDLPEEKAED
In short: (§1)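 Rat brain membranes labelled with 1 nM [3H]-N6-[(R)-phenylisopropyl]adenosine for A1 sites. Nonspecific binding was defined with 10 μM 2-chloroadenosine. The value is percent inhibition of specific binding at the highest concentration tested, which was sometimes limited by solubility.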

[2] = biological target: Adenosine receptor A2a (Rattus norvegicus) (UniProt P30543); assay: Inhibition of [3H]-CGS- 21680 binding to Adenosine A2A receptor in rat brain membranes at 250 uM; assay type: cell membranes
In short: (§2)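 Rat striatal membranes incubated with 4 nM [3H]CGS 21680 as the A2a radioligand. Nonspecific binding was defined with 20 μM 2-chloroadenosine. The value is percent inhibition of specific binding at the highest concentration tested, which was sometimes limited by solubility.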

Adenosine receptor A2a = Adenosine receptor A2a (Rattus norvegicus, UniProt P30543); assay: Binding affinity for adenosine A2A receptor from rat brain membranes using [3H]CGS-21680
Adenosine receptor A1 = biological target: T2, Adenosine receptor A1 (Rattus norvegicus, UniProt P25099); assay: Binding affinity for adenosine A1 receptor from rat brain membranes using [3H]PIA as radioligand
T2 sequence (P25099 whole entry): T1 sequence (whole entry)

[3] = biological target: Adenosine receptor A2a (Rattus norvegicus) (UniProt P30543); assay: Inhibition of [3H]-CGS- 21680 binding to Adenosine A2A receptor in rat brain membranes at 100 uM; assay type: cell membranes; in short: as §2
[4] = biological target: T1, Adenosine receptor A1 (Rattus norvegicus); assay: Inhibition of [3H]PIA binding to A1 adenosine receptor in rat brain membranes at 250 uM; assay type: cell membranes; in short: as §1
[5] = biological target: Adenosine receptor A2a (Rattus norvegicus) (UniProt P30543); assay: Inhibition of [3H]-CGS- 21680 binding to Adenosine A2A receptor in rat brain membranes at […]; assay type: cell membranes; in short: as §2
[6] = biological target: Adenosine receptor A2a (Rattus norvegicus) (UniProt P30543); assay: Inhibition of [3H]-CGS- 21680 binding to Adenosine A2A receptor in rat brain membranes at 20 uM; assay type: cell membranes; in short: as §2

Sequence of Adenosine receptor A2a (P30543 whole entry): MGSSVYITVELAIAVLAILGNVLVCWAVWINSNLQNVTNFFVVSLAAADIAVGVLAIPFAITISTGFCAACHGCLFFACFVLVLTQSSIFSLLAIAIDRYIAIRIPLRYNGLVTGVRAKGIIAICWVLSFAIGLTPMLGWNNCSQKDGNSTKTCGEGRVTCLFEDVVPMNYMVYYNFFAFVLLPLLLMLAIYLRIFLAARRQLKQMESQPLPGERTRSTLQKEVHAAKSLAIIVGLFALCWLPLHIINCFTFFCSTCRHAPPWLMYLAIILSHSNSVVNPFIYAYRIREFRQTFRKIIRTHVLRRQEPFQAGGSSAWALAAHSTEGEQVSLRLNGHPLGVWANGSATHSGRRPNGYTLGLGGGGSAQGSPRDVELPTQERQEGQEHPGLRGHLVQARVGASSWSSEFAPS
Sequence of Adenosine receptor A2a (Rattus norvegicus) (P30543 whole entry): as above

Row | Ki (Adenosine receptor A2a) | Ki (Adenosine receptor A1) | SMILES | also measured
1 |  |  | Cn1c(-c2ccc(S(N)(=O)=O)cc2)nc2c1c(=O)[nH]c(=O)n2C | inhibition [1]: 33%; inhibition [2]: 42%
2 | 12 µM | 9 µM | C=CCn1c(=O)c2c(nc(-c3ccccc3)n2C)n(C)c1=O | 
3 | 29 µM |  | Cn1c(=O)c2c(nc(C(F)(F)F)n2C)n(C)c1=O | inhibition [1]: 8%
4 | 0.075 µM |  | CCCn1c(=O)c2nc(-c3ccc(S(N)(=O)=O)cc3)[nH]c2n(CCC)c1=O | 
5 | 2.6 µM |  | CCCn1c(=O)c2nc[nH]c2n(CCC)c1=O | 
6 |  |  | Cn1c(-c2ccc(S(=O)(=O)O)cc2)nc2c1c(=O)[nH]c(=O)n2C | inhibition [1]: 1.8%; inhibition [2]: 0%
7 | 7.6 µM | 4.9 µM | Cc1nc2c(c(=O)n(C)c(=O)n2C)n1C | 
8 |  | 8.8 µM | Cc1nc2c(=O)n(C)c(=O)n(C)c2[nH]1 | inhibition [2]: 34%
9 |  |  | Cn1c(=O)c2[nH]c(Cl)nc2n(C)c1=O | inhibition [1]: 39%; inhibition [3]: 34%
10 | 2.8 µM | 0.6 µM | CCCn1c(=O)c2nc(C)[nH]c2n(CCC)c1=O | 
11 |  |  | Cn1c(=O)c2nc(C(F)(F)F)[nH]c2n(C)c1=O | inhibition [4]: 0%; inhibition [2]: 0%
12 | 27 µM |  | C=CCn1c(=O)c2c(nc(-c3ccc(S(=O)(=O)O)cc3)n2C)n(C)c1=O | inhibition [1]: 35%
13 | 7.7 µM | 0.66 µM | C=CCn1c(=O)c2c(nc(-c3ccccc3)n2CC=C)n(C)c1=O | 
14 | 0.042 µM | 0.0075 µM | CCCn1c(=O)c2nc(-c3ccc(C(F)(F)F)cc3)[nH]c2n(CCC)c1=O | 
15 | 0.44 µM | 0.38 µM | CCC/C=C/c1nc2c(=O)n(C)c(=O)n(C)c2[nH]1 | 
16 | 0.14 µM |  | CCCn1c(=O)c2[nH]c(-c3ccccc3)nc2n(CCC)c1=O | 
17 |  | 3.7 µM | Cn1c(-c2ccc(C(F)(F)F)cc2)nc2c1c(=O)[nH]c(=O)n2C | inhibition [5]: 10%
18 | 0.21 µM | 0.15 µM | Cn1c(=O)c2[nH]c(-c3ccc(C(F)(F)F)cc3)nc2n(C)c1=O | 
19 | 0.97 µM |  | Cn1c(=O)c2[nH]c(-c3ccccc3)nc2n(C)c1=O [8-PHENYL THEOPHYLLINE] | 

Row | Ki (Adenosine receptor A2a) | Ki (Adenosine receptor A1) | SMILES | also measured
20 | 5.8 µM |  | CC(C)Cn1c(=O)n(C)c(=O)c2[nH]cnc21 [ISOBUTYLMETHYLXANTHINE] | 
21 | 16 µM | 17 µM | Cn1c(=O)c2c(nc(-c3ccc(C(F)(F)F)cc3)n2C)n(C)c1=O | 
22 | 12 µM |  | Cn1c(-c2ccccc2)nc2c1c(=O)[nH]c(=O)n2C | 
23 |  |  | CCCn1c(=O)c2nc(C(F)(F)F)[nH]c2n(CCC)c1=O | inhibition [1]: 4.5%; inhibition [6]: 4.3%
24 | 0.79 µM |  | CCCn1c(=O)c2[nH]c(-c3ccc(S(=O)(=O)O)cc3)nc2n(CCC)c1=O | 
25 | 12 µM | 49 µM | Cn1c(=O)c2c(nc(Br)n2C)n(C)c1=O | 
26 | 4.2 µM | 2.9 µM | C=CCn1c(-c2ccc(C(F)(F)F)cc2)nc2c1c(=O)n(CCC)c(=O)n2CCC | 
27 | 16 µM |  | Cn1c(=O)c2c(nc(-c3ccccc3)n2C)n(C)c1=O | 
28 | 19 µM | 30 µM | Cn1c(=O)c2c(nc(C3CCC3)n2C)n(C)c1=O | 
29 | 20 µM |  | Cn1c(=O)c2c(nc(-c3ccc(S(=O)(=O)O)cc3)n2C)n(C)c1=O | inhibition [1]: 3.3%
30 |  | 9.1 µM | CCC/C=C/c1nc2c(c(=O)n(C)c(=O)n2C)n1C | 
31 | 0.61 µM | 12 µM | Cn1c(=O)c2c(nc(/C=C/C(=O)OC(C)(C)C)n2C)n(C)c1=O | 
32 | 42 µM |  | Cn1c(=O)c2c(nc(/C=C/C(=O)O)n2C)n(C)c1=O | inhibition [1]: 3%
33 | 2.8 µM | 0.19 µM | Cn1c(=O)c2nc(C3CCC3)[nH]c2n(C)c1=O | 
34 | 11 µM | 5.7 µM | C=CCn1c(=O)c2c(nc(-c3ccc(C(F)(F)F)cc3)n2C)n(C)c1=O | 
35 | 5.8 µM |  | Cn1c(=O)c2[nH]c(-c3ccc(S(=O)(=O)O)cc3)nc2n(C)c1=O | 
36 |  | 65 µM | CC(C)Cn1c(=O)n(C)c(=O)c2[nH]c(Br)nc21 | inhibition [3]: 10%
37 |  | 10.2 µM | Cn1c(=O)c2[nH]c(Br)nc2n(C)c1=O [PAMABROM] | inhibition [3]: 36%
